The source of these data is ChEMBL document CHEMBL1132598, “Synthesis, corticotropin-releasing factor receptor binding affinity, and pharmacokinetic properties of triazolo-, imidazo-, and pyrrolopyrimidines and -pyridines” (J Med Chem, 1999).

The structures appear in SMILES notation.

A short description of data set [1]: The Brain concentration compared to plasma concentration in rats at steady state after intravenous infusion. Particulars: rat, brain and plasma, read-out: B/P.
Data set [2] is described as follows: The clearance was measured in dogs after intravenous administration of 1 mg/kg dose. In kind it is ADME, organism-based, Canis lupus familiaris. Details: dose 1 mg/kg, route intravenous. Conditions: dog, in vivo. The method, boiled down:
(§1)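 Dogs (n = 4–6) received 1 mg/kg iv in an ethanol/PEG-based cosolvent vehicle. Plasma was extracted liquid–liquid and quantified by LC/MS/MS. Clearance, steady-state volume and elimination half-life were derived from the concentration–time curves.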

A short description of data set [3]: Oral bioavailability in dog (dose 1 mg/kg). In kind it is ADME, organism-based, Canis lupus familiaris. Particulars: in vivo.
The nature of data set [4]: The Elimination half-life was measured in dogs after intravenous administration of 1 mg/kg dose. Particulars: dog, in vivo. Type of data set: ADME, organism-based, Canis lupus familiaris. On the set-up: dose 1 mg/kg, route intravenous. The method, boiled down: as §1
The nature of data set [5]: The Peak plasma concentration was measured in dogs after oral administration of 1 mg/kg dose. Particulars: dog. Type of data set: ADME, organism-based, Canis lupus familiaris. Details: dose 1 mg/kg, route oral.
A short description of data set [6]: The Peak plasma concentration was measured in rats after oral administration of 1 mg/kg dose. Type of data set: ADME, organism-based. Details: dose 1 mg/kg, route oral. Conditions: rat. The method, boiled down: (§2)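 Rats were given a single 1 mg/kg oral dose, as a 0.25% methylcellulose suspension or as a solution in EtOH/PG (20:80). Animals were sacrificed at 30 min and 1, 2, 4, 8 and 16 h, with blood collected into EDTA. Plasma was separated by centrifugation and extracted liquid–liquid. Analysis was by LC/MS/MS. Each value is a single determination or the average of two.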

A short description of data set [7]: Oral bioavailability in rat (dose 1 mg/kg). Type of data set: ADME, organism-based. Conditions: in vivo. In short, it runs like this: as §2
For data set [8], the system named is Canis familiaris. Description: The Plasma area under the compound concentration -time curve was measured in dogs after oral administration of 1 mg/kg dose. Type of data set: ADME, organism-based, Canis lupus familiaris. On the set-up: dose 1 mg/kg, route oral. Conditions: dog, in vivo.
Data set [9] can be described thus: The volume of distribution at steady state was measured in dogs after intravenous administration of 1 mg/kg dose. Type of data set: ADME, organism-based, Canis lupus familiaris. Details: dose 1 mg/kg, route intravenous. Conditions: dog, in vivo, read-out: Vss. In short, it runs like this: as §1
The test system of data set [10] is Rattus norvegicus. The experiment in a line: The Plasma area under the compound concentration -time curve was measured in rats after oral administration of 1 mg/kg dose. In kind it is ADME, organism-based. On the set-up: dose 1 mg/kg, route oral. Conditions: in vivo. In short, it runs like this: as §2
Data set [11] can be described thus: The time reach to maximum Peak plasma concentration was measured in dogs after oral administration of 1 mg/kg dose. Type of data set: ADME, organism-based, Canis lupus familiaris. Details: dose 1 mg/kg, route oral. Conditions: dog.
For data set [12], the target named is T1, Corticotropin-releasing factor receptor 1 (Homo sapiens, UniProt P34998).
T1 sequence (P34998 whole entry): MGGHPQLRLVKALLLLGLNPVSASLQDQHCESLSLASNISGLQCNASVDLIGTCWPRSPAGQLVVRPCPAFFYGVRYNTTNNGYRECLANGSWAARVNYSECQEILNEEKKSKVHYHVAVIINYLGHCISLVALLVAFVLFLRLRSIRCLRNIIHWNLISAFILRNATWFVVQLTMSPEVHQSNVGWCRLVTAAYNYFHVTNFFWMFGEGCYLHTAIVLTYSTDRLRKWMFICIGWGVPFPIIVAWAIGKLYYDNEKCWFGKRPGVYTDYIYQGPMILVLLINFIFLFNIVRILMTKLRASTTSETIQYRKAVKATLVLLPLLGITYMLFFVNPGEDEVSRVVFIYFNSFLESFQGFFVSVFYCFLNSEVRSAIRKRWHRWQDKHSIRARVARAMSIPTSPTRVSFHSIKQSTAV
Description: Binding affinity to recombinant human Corticotropin releasing factor receptor 1 (hCRF1) expressed in 293EBNA cells. Type of data set: cell-based.

Consider `COCCN(CCOC)c1nc(C)nc2c1nnn2-c1ccc(C(C)C)cc1Br`, for which, in data set [1], the Kp stood at 0.6. This compound gave a clearance in [2] of 7.97 mL/min/kg. For the same compound, the F in [3] is on record as 30.7%. Also, the half-life in data set [4] was 33.2 h. Also, the peak concentration (Cmax) was determined as 308 nM in data set [5] and 30 nM in [6]. In addition, the bioavailability in data set [7] is 17%. For the same compound, the AUC T came out at 0.914 µM·h in data set [8] and 0.098 µM·h in data set [10]. Moreover, the Vd in data set [9] came to 15.6 L/kg. The Tmax in [11] worked out at 0.67 h.

With `COCCN(Cc1ccccc1)c1nc(C)nc2c1nnn2-c1ccc(C(C)C)cc1Br`, the Kp in data set [1] was found to be 0.2. For the same compound, in data set [2], the clearance was 8.72 mL/min/kg. In addition, in [12], the Ki was found to be 5 nM. In addition, the bioavailability in data set [3] amounted to 7.3%; in data set [7], 15.5%. In [4], this compound showed a half-life of 46.7 h. Further, the Cmax in data set [5] came out at 39 nM; in data set [6], 12.5 nM. Moreover, the results for the AUC T in data set [8] and in data set [10] were 0.366 µM·h and 0.137 µM·h, respectively. For the same compound, the Vd in [9] was determined as 24.7 L/kg. In addition, the Tmax in data set [11] was 0.8 h.

Consider `CCC(COC)Oc1nc(C)nc2c1nnn2-c1ccc(C(C)C)cc1Br` (centres undefined), for which the Ki in data set [12] came out at 1.9 nM. Also, the concentration in data set [6] peaked (Cmax) at 5.9 nM. This compound showed a bioavailability in data set [7] of 6%. In [10], the AUC T came out at 0.021 µM·h.

On to `CCC(CCOC)Nc1nc(C)nc2c1ncn2-c1ccc(C(C)C)cc1Br` (centres undefined), for which the Ki in data set [12] amounted to 8 nM. The Cmax in data set [6] came to 19.9 nM. The bioavailability in [7] was 7%. For the same compound, in data set [10], the AUC T came to 0.03 µM·h.

As for `CCC(COC)Nc1nc(C)nc2c1nnn2-c1c(C)cc(C)cc1C` (centres undefined), the Ki in [12] worked out at 59.4 nM.

As to `CCCCN(CC)c1nc(C)nc2c1nnn2-c1ccc(C(C)C)cc1Br`, the clearance in [2] is 9.25 mL/min/kg. Moreover, the inhibitory constant (Ki) in data set [12] was 7.5 nM. Also, the figures for the bioavailability in [3] and in data set [7] were 18.4% and 26.5%, respectively. The half-life in data set [4] was 26 h. Moreover, the Cmax in data set [5] is 141 nM; in [6], 49.2 nM. The values for the AUC T in data set [8] and in data set [10] were 0.824 µM·h and 0.471 µM·h, respectively. In addition, the Vd in data set [9] came out at 7.54 L/kg. In addition, the Tmax in data set [11] was 1.25 h.

For `CCC(COC)Nc1nc(C)nc2c1nnn2-c1ccc(C(C)C)cc1Br` (stereo in doubt; 4x), the Kp in [1] is 0.6. Besides, the clearance in data set [2] was 7.38 mL/min/kg. For the same compound, in [12], the Ki turned out to be 6.1 nM. Further, the bioavailability stood at 53.1% in data set [3] and 21% in [7]. Also, the half-life in data set [4] was 19 h. Further, the Cmax in [5] stood at 546 nM; in [6], 30.7 nM. For the same compound, the results for the AUC T in data set [8] and in data set [10] were 3.14 µM·h and 0.146 µM·h, respectively. In addition, the Vd in data set [9] came to 10.1 L/kg. Also, in [11], the Tmax was 0.5 h.

`CCC(COC)Nc1nc(C)nc2c1nnn2-c1ccc(C(C)C)cc1Br` (stereo in doubt; 4y): the Ki in data set [12] came to 7.5 nM.

As to `CCC(COC)Nc1nc(C)nc2c1nnn2-c1ccc(C(C)C)cc1Br` (stereo in doubt; 4z), the inhibition constant Ki in data set [12] amounted to 9.4 nM.

For the compound `CCCCN(CC)c1nc(C)nc2c1c(C)c(C)n2-c1c(C)cc(C)cc1C` [ANTALARMIN], the Ki in data set [12] came to 0.84 nM.

With `CCCCN(CC)c1nc(C)nc2c1c(C)cn2-c1c(C)cc(C)cc1C` [CP-154526], the Ki in data set [12] came out at 1.61 nM.
